Experimental data from ChEMBL document CHEMBL1153436, “2-Pyridyl P1'-substituted symmetry-based human immunodeficiency virus protease inhibitors (A-792611 and A-790742) with potential for convenient dosing and reduced side effects” (J Med Chem, 2009).

Assays:
[1] = AUC in dog at 5 mg/kg, po; assay type: ADME, organism-based, Canis lupus familiaris; parameters: dose 5 mg/kg, route oral; conditions: plasma
Summary of the method: (§1)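 Male and female beagle dogs (n = 3) given oral gavage doses formulated as 5 mg/mL solutions in 5% dextrose with 20% ethanol, 30% propylene glycol and methanesulfonic acid, alone or with RTV (2.5 or 5 mg/kg). Plasma was taken at 12 time points over 12 h, extracted with ethyl acetate/hexane and analysed by reversed-phase HPLC with internal standard. AUC in µg·h/mL; Cmax and C12h in µg/mL.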

Cytochrome P450 3A4 = Cytochrome P450 3A4 (Homo sapiens, UniProt P08684); experiment: Inhibition of CYP3A4 assessed as midazolam 1'- hydroxylation; assay type: ADME
Summary of the method: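 CYP3A4 inhibition was measured as midazolam 1′-hydroxylation and expressed as Ki in nM.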

[2] = system: Human immunodeficiency virus 1; experiment: Antiviral activity against HIV1 bearing protease gene with A17 mutation infected in human MT4 cells after 5 days by MTT assay; assay type: functional, organism-based; conditions: Human immunodeficiency virus 1, MT4, 120 h
Summary of the method: (§2)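 HIV-1 A17 mutant clone carrying protease mutations L10F, V32I, M46I, I47V, Q58E and I84V, generated by in vitro serial passage under LPV/RTV. EC50 was determined in MT-4 cells. Wild-type reference strain was HIV-1 pNL4-3.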

[3] = system: Human immunodeficiency virus 1; experiment: Fold resistance, ratio of EC50 for HIV1 bearing protease gene with A17 mutation to EC50 for wild-type HIV1 pNL4-3; assay type: functional; summary of the method: as §2
Cytochrome P450 2C9 = Cytochrome P450 2C9 (Homo sapiens, UniProt P11712); experiment: Inhibition of CYP2C9 assessed as Tolbutamide hydroxylation; assay type: ADME
Summary of the method: (§3)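 CYP inhibition in vitro, with probe reactions of phenacetin O-deethylation (CYP1A2), tolbutamide hydroxylation (CYP2C9), S-mephenytoin hydroxylation (CYP2C19) and dextromethorphan O-demethylation (CYP2D6). Reported as IC50 in µM.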

Cytochrome P450 2D6 = Cytochrome P450 2D6 (Homo sapiens, UniProt P10635); experiment: Inhibition of CYP2D6 assessed as dextromethorphan O-demethylation; assay type: ADME; summary of the method: as §3
[4] = Solubility at pH 7.4; assay type: physicochemical; conditions: buffer
Summary of the method: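 Solubility measured in µg/mL at pH 7.4 and 25 °C.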

[5] = Concentration of drug after 12 hrs in dog at 5 mg/kg, po coadministered with 2.5 mg/kg ritonavir; assay type: ADME, organism-based, Canis lupus familiaris; conditions: in vivo, read-out: Drug uptake; summary of the method: as §1
Cytochrome P450 1A2 = target: T1, Cytochrome P450 1A2 (Homo sapiens, UniProt P05177); experiment: Inhibition of CYP1A2 assessed as phenacetin O-deethylation; assay type: ADME; summary of the method: as §3
T1 sequence (P05177 whole entry): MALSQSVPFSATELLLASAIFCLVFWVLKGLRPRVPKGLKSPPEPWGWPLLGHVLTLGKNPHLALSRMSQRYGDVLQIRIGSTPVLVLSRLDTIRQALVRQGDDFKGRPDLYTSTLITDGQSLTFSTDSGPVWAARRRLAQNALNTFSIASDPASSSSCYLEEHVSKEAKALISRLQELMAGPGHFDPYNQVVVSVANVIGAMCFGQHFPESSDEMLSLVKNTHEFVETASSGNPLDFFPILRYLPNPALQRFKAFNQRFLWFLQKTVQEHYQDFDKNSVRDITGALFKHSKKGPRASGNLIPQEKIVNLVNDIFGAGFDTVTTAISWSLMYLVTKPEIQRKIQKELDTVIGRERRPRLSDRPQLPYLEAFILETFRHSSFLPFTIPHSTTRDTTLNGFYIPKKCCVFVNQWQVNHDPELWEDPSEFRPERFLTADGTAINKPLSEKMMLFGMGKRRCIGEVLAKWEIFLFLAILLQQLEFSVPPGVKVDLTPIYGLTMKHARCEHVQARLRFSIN

[6] = AUC in Sprague-Dawley rat at 5 mg/kg, po in presence of ritonavir; assay type: ADME, organism-based; parameters: dose 5 mg/kg, route oral; conditions: plasma
Summary of the method: (§4)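 Male Sprague-Dawley-derived rats (n = 3) dosed iv or by oral gavage with 5 mg/mL solutions in 5% dextrose containing 20% ethanol, 30% propylene glycol and methanesulfonic acid equivalents. Plasma was sampled at 10 time points over 8 h, extracted into ethyl acetate/hexane and analysed by reversed-phase HPLC with internal standard. AUC in µg·h/mL.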

[7] = Cmax in dog at 5 mg/kg, po coadministered with 5 mg/kg ritonavir; assay type: ADME, organism-based, Canis lupus familiaris; parameters: dose 5 mg/kg, route oral; conditions: in vivo; summary of the method: as §1
[8] = Clearance in Sprague-Dawley rat at 5 mg/kg, iv; assay type: ADME, organism-based; parameters: dose 5 mg/kg, route intravenous; conditions: in vivo; summary of the method: as §4
[9] = AUC in dog at 5 mg/kg, po coadministered with 2.5 mg/kg ritonavir; assay type: ADME, organism-based, Canis lupus familiaris; conditions: plasma; summary of the method: as §1
[10] = system: Human immunodeficiency virus 1; experiment: Antiviral activity against wild-type HIV1 pNL4-3 infected in human MT4 cells after 5 days by MTT assay in presence of 50% human serum; assay type: functional, organism-based; conditions: Human immunodeficiency virus 1, MT4, 120 h
[11] = AUC in dog at 5 mg/kg, po coadministered with 5 mg/kg ritonavir; assay type: ADME, organism-based, Canis lupus familiaris; conditions: plasma; summary of the method: as §1
Rattus norvegicus [12] = experiment: Toxicity in Gunn rat assessed as unconjugated-bilirubin level at 125 mg/kg coadministered with ritonavir measured on day 1; assay type: organism-based; parameters: dose 125 mg/kg; conditions: in vivo
Summary of the method: (§5)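 Gunn rats (n = 8-10 per arm) dosed orally with compound in 5% ethanol/95% propylene glycol with p-toluenesulfonic acid, together with 50 mg/kg RTV. Plasma was sampled 4 h after the first and second doses. Drug was measured by HPLC and bilirubin […]. Change in bilirubin (mg/dL) reported as mean with SD.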

Serum [13] = experiment: Drug level in Gunn rat serum at 125 mg/kg coadministered with ritonavir measured on day 1; assay type: ADME, organism-based; parameters: dose 125 mg/kg; conditions: in vivo; summary of the method: as §5
Cytochrome P450 2C19 = Cytochrome P450 2C19 (Homo sapiens, UniProt P33261); experiment: Inhibition of CYP2C19 assessed as S-mephenytion hydroxylation; assay type: ADME; summary of the method: as §3
[14] = Cmax in dog at 5 mg/kg, po coadministered with 2.5 mg/kg ritonavir; assay type: ADME, organism-based, Canis lupus familiaris; parameters: dose 5 mg/kg, route oral; conditions: in vivo; summary of the method: as §1
Cathepsin D = Cathepsin D (Homo sapiens, UniProt P07339); experiment: Inhibition of cathepsin D
[15] = Cmax in dog at 5 mg/kg, po; assay type: ADME, organism-based, Canis lupus familiaris; parameters: dose 5 mg/kg, route oral; conditions: in vivo; summary of the method: as §1
[16] = Concentration of drug after 12 hrs in dog at 5 mg/kg, po coadministered with 5 mg/kg ritonavir; assay type: ADME, organism-based, Canis lupus familiaris; conditions: in vivo, read-out: Drug uptake; summary of the method: as §1
[17] = system: Human immunodeficiency virus 1; experiment: Antiviral activity against HIV1 bearing protease gene with B26 mutation infected in human MT4 cells after 5 days by MTT assay; assay type: functional, organism-based; conditions: Human immunodeficiency virus 1, MT4, 120 h
[18] = Oral bioavailability in Sprague-Dawley rat at 5 mg/kg; assay type: ADME, organism-based; conditions: in vivo; summary of the method: as §4
[19] = Inhibition of HIV protease; parameters: species or system Human immunodeficiency virus
[20] = system: Human immunodeficiency virus 1; experiment: Antiviral activity against HIV1 bearing protease gene with P25 mutation infected in human MT4 cells after 5 days by MTT assay; assay type: functional, organism-based; conditions: Human immunodeficiency virus 1, MT4, 120 h
Serum [21] = experiment: Drug level in Gunn rat serum at 125 mg/kg coadministered with ritonavir measured on day 2; assay type: ADME, organism-based; parameters: dose 125 mg/kg; conditions: in vivo; summary of the method: as §5
[22] = Inhibition of human pepsin
[23] = system: Human immunodeficiency virus 1; experiment: Antiviral activity against wild-type HIV1 pNL4-3 infected in human MT4 cells after 5 days by MTT assay; assay type: functional, organism-based; conditions: Human immunodeficiency virus 1, MT4, 120 h
Rattus norvegicus [24] = experiment: Toxicity in Gunn rat assessed as unconjugated-bilirubin level at 125 mg/kg coadministered with ritonavir measured on day 2; conditions: in vivo
Renin = target: T2, Renin (Homo sapiens, UniProt P00797); experiment: Inhibition of renin
T2 sequence (P00797 whole entry): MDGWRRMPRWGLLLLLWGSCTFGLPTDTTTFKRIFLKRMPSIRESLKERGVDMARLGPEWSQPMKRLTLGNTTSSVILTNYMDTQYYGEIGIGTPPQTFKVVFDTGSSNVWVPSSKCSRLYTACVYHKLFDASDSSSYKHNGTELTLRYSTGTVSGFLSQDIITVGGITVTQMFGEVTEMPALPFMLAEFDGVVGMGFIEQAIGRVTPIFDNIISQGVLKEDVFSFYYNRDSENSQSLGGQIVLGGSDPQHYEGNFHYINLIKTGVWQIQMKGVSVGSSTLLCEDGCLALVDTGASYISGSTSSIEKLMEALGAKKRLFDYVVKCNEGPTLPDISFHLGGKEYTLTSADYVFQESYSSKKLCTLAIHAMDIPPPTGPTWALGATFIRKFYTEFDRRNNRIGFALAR

[25] = Protein binding in human plasma by equilibrium dialysis; assay type: ADME, cell-free; conditions: read-out: PB (converted)
Summary of the method: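 Percentage bound in human plasma, determined by equilibrium dialysis.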

[26] = AUC in Sprague-Dawley rat at 5 mg/kg, po; assay type: ADME, organism-based; parameters: dose 5 mg/kg, route oral; conditions: plasma; summary of the method: as §4
[27] = Half life in Sprague-Dawley rat at 5 mg/kg, iv; assay type: ADME, organism-based; parameters: dose 5 mg/kg, route intravenous; conditions: in vivo; summary of the method: as §4

Chain of Cathepsin D (P07339 65-162 limits assumed): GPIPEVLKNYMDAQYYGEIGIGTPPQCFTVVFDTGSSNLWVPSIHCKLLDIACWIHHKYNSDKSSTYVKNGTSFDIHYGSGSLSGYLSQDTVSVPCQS
Chain of Cathepsin D (P07339 169-412 limits assumed): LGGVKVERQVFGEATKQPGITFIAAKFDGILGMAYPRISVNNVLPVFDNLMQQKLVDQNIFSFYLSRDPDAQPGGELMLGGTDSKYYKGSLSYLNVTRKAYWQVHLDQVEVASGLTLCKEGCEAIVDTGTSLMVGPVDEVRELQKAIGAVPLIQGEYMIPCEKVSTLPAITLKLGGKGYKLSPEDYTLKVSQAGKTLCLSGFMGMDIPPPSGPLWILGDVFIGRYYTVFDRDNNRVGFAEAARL
Chain of Cytochrome P450 2C9 (P11712 whole entry): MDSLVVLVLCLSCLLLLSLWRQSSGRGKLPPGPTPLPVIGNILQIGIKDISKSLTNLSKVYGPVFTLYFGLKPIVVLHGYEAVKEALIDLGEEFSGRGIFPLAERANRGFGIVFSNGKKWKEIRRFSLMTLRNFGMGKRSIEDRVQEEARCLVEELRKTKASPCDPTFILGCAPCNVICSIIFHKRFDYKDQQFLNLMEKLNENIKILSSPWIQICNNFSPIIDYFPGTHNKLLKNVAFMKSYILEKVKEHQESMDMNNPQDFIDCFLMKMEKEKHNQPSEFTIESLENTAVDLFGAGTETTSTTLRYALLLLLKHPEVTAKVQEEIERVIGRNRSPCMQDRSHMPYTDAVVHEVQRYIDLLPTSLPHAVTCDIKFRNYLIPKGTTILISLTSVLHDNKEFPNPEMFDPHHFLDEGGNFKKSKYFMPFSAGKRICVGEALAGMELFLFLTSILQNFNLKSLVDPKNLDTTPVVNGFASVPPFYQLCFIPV
Chain of Cytochrome P450 3A4 (P08684 whole entry): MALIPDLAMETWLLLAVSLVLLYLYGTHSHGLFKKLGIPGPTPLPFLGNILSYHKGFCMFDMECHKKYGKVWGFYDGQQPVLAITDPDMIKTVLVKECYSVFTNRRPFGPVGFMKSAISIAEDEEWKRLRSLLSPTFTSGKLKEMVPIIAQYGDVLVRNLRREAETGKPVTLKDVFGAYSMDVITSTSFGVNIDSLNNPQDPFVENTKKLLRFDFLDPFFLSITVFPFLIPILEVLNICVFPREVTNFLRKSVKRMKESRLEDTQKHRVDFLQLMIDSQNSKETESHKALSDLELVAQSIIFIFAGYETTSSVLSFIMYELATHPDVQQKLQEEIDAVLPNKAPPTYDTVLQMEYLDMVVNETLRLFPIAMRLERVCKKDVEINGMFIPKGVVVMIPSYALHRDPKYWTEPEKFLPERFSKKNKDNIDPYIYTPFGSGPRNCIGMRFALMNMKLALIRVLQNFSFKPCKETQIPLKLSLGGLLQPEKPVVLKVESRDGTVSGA
Chain of Cytochrome P450 2C19 (P33261 whole entry): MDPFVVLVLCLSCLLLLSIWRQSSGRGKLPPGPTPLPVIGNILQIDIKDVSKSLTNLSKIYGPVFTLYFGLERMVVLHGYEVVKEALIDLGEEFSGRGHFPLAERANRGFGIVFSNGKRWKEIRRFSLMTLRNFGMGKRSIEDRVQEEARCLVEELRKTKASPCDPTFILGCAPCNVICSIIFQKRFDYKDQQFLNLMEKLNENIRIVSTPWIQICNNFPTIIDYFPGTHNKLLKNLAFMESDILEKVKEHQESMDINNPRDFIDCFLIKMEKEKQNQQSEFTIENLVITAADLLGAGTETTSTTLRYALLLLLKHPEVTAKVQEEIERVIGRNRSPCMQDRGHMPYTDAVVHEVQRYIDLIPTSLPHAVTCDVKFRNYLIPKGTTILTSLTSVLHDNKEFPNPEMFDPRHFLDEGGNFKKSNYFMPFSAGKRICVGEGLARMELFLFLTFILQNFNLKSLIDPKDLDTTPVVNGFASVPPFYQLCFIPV
Chain of Cytochrome P450 2D6 (P10635 whole entry): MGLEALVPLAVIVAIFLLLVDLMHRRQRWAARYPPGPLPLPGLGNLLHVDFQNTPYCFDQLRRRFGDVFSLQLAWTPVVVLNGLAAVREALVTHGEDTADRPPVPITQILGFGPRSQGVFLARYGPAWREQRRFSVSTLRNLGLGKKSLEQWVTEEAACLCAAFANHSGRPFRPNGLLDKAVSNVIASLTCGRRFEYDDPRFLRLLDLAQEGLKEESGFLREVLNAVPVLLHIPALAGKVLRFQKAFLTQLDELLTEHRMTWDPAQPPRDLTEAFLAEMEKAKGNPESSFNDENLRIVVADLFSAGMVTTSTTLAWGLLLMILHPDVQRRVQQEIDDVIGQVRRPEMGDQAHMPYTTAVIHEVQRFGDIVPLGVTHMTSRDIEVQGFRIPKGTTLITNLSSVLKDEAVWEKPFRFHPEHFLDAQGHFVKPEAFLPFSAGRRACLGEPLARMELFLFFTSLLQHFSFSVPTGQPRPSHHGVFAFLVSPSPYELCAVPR

**Q.** For `COC(=O)N[C@H](C(=O)N[C@@H](Cc1ccc(-c2ccccn2)cc1)C[C@H](O)[C@H](Cc1ccccc1)NC(=O)[C@@H](N1CCN(Cc2ccccc2)C1=O)C(C)(C)C)C(C)(C)C`, which AUC [1] is on record?
**A.** 0.21 µg·h/mL

**Q.** And the Ki (Cytochrome P450 3A4)?
**A.** 18 nM

**Q.** And the EC50 [2]?
**A.** 22 nM

**Q.** What about the “Ratio EC50” value [3] of the same compound?
**A.** 11

**Q.** What about the IC50 (Cytochrome P450 2C9) of the same compound?
**A.** > 10000 nM

**Q.** And the IC50 (Cytochrome P450 2D6)?
**A.** > 10000 nM

**Q.** What about the solubility [4] of the same compound?
**A.** < 0.15 µg/mL

**Q.** And the concentration at 12 h [5]?
**A.** 0.068 µg/mL

**Q.** And the IC50 (Cytochrome P450 1A2)?
**A.** > 10000 nM

**Q.** And the AUC [6]?
**A.** 3.5 µg·h/mL

**Q.** And the Cmax [7]?
**A.** 5.89 µg/mL

**Q.** What about the clearance [8] of the same compound?
**A.** 1.15 L/h/kg

**Q.** And the AUC [9]?
**A.** 19 µg·h/mL

**Q.** What about the EC50 [10] of the same compound?
**A.** 12 nM

**Q.** What about the AUC [11] of the same compound?
**A.** 41.9 µg·h/mL

**Q.** And the Activity (Rattus norvegicus [12])?
**A.** 0.144 mg/dL

**Q.** And the Drug uptake (Serum [13])?
**A.** 2.45 µg/mL

**Q.** What about the IC50 (Cytochrome P450 2C19) of the same compound?
**A.** > 10000 nM

**Q.** What about the Cmax [14] of the same compound?
**A.** 3.91 µg/mL

**Q.** What about the Ki (Cathepsin D) of the same compound?
**A.** 4300 nM

**Q.** And the Cmax [15]?
**A.** 0.17 µg/mL

**Q.** What about the concentration at 12 h [16] of the same compound?
**A.** 0.924 µg/mL

**Q.** And the EC50 [17]?
**A.** 140 nM

**Q.** And the bioavailability [18]?
**A.** 3.4%

**Q.** What about the Ki [19] of the same compound?
**A.** 0.015 nM

**Q.** What about the EC50 [20] of the same compound?
**A.** 103 nM

**Q.** What about the Drug uptake (Serum [21]) of the same compound?
**A.** 5.33 µg/mL

**Q.** And the Ki [22]?
**A.** 177000 nM

**Q.** What about the EC50 [23] of the same compound?
**A.** 2 nM

**Q.** What about the Activity (Rattus norvegicus [24]) of the same compound?
**A.** 0.133 mg/dL

**Q.** What about the Ki (Renin) of the same compound?
**A.** > 4000 nM

**Q.** And the fraction unbound [25]?
**A.** 0.0034

**Q.** What about the AUC [26] of the same compound?
**A.** 0.15 µg·h/mL

**Q.** What about the half-life [27] of the same compound?
**A.** 1 h

**Q.** Which results are given for `COC(=O)N[C@H](C(=O)N[C@@H](Cc1ccccc1)[C@@H](O)CN(Cc1ccc(-c2ccccn2)cc1)NC(=O)[C@@H](NC(=O)OC)C(C)(C)C)C(C)(C)C` [ATAZANAVIR]?
**A.** EC50 [2]: 250 nM; EC50 [17]: 74 nM; EC50 [20]: 298 nM; EC50 [23]: 3 nM

**Q.** What does the source list for `Cc1cccc(C)c1OCC(=O)N[C@@H](Cc1ccccc1)[C@@H](O)C[C@H](Cc1ccccc1)NC(=O)[C@H](C(C)C)N1CCCNC1=O` [LOPINAVIR]?
**A.** EC50 [2]: 1060 nM; Ratio EC50 [3]: 59; EC50 [10]: 152 nM; EC50 [17]: 3790 nM; EC50 [20]: > 10000 nM
